MEKK3 PB1 HTS – MEKK3-MEK5 PB1 interaction, increase or decrease. Q99759. bead-based flow cytometry, Alexa488-MEK5 binding to MEKK3; actives lie on both sides; 0 = blocked by unlabeled MEK5, 100 = vehicle. binding response (% of control), % at 10 µM. 290,000 tested, 1.4% active. AID 1529;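 active means binding response more than 3 SD above or below the average of its plate-row segment, actives on both sides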;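 further: Alexa488 bead fluorescence after subtracting the streptavidin-only scavenger bead signal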
Target sequence (Q99759 whole entry, looked up): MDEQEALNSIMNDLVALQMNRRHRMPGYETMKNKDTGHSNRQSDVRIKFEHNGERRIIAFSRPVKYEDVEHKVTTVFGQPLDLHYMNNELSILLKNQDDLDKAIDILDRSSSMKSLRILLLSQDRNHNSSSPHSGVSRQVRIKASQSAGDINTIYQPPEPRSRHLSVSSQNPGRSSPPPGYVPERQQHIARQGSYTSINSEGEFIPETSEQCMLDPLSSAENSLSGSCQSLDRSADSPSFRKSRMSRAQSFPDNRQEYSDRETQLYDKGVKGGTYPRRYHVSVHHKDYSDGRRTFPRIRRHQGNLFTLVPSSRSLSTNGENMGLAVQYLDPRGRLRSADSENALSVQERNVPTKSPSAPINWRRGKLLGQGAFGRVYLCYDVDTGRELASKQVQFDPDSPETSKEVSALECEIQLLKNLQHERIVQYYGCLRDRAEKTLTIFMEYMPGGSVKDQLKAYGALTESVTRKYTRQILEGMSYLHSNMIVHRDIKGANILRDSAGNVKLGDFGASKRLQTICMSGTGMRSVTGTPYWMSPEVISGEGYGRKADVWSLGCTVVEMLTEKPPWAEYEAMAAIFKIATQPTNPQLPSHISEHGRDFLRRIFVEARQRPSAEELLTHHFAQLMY
MEKK2wt PB1 HTS – raises or lowers MEK5 binding to wildtype human MEKK2 PB1 domain. bead flow cytometry, Alexa488-MEK5 binding to MEKK2 WT; actives lie on both sides. binding response (% of control), % at 10 µM. 290,000 tested, 1.1% active. Q9Y2U5; in the data active means binding response below about 67% or above about 130%
MEKK2mut PB1 HTS – signal of MEK5 binding to mutant human MEKK2 PB1 domain. percent response, % at 10 µM. AID 1530. bead flow cytometry, Alexa488-MEK5 binding to MEKK2 mutant. 290,000 tested, 0.35% active; in the data active means percent response above about 24%, passing the limit was not always enough
UBC13 inh – blocks human UBC13 polyubiquitin chain formation. TR-FRET. inhibition, % at 20 µM. 330,000 tested, 0.47% active; in the data active means inhibition above about 45%, passing the limit was not always enough
Apaf1 inhib – inhibitors of human Apaf-1 apoptosome; O14727; reconstituted apoptosome caspase-3 activity, DEVD-Rh110 fluorescence; inhibition, % at 20 µM; 330,000 tested, 0.71% active; AID 489030; active means inhibition of at least 40% at 20 µM;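 further: plate controls were DMSO wells for no effect and DEVD-CHO caspase inhibitor wells for full effect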
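System – cell-free apoptosome with Apaf-1, procaspase-3 and caspase-9 · Buffer or medium – pH 7.5 Hepes buffer with CHAPS, BSA, DTT · Also added – cytochrome c with DEVD-Rh110 · Times – 30 min compound preincubation, 50 min activation, room temperature · Technique – Rh110 fluorescence intensity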
MEKK2wt confirm – raises or lowers MEK5 binding to wildtype human MEKK2, retest | shares compounds with MEKK3 PB1 HTS | bead flow cytometry, Alexa488-MEK5 binding to MEKK2 WT; actives lie on both sides | binding response (% of control), % at 10 µM | 5,900 tested, 2.4% active | AID 1892; in the data active means binding response below about 16% or above about 210%; inactive means in between
MEKK2mut-MEK5 – signal of MEK5 binding to mutant human MEKK2, retest; shares compounds with MEKK3 PB1 HTS; bead flow cytometry, Alexa488-MEK5 binding to MEKK2 mutant; percent response, % at 10 µM; 5,900 tested, 2% active; AID 1893; in the data active means percent response mostly above about 71%, no sharp cut-off; inactive means mostly below about 38%;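 further: higher means compound restores mutant binding toward wildtype level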
MEKK3 confirm – confirmation of inhibitors of MEK5 binding to human MEKK3. bead flow cytometry, Alexa488-MEK5 binding to MEKK3; hits give low values. binding response (% of control), % at 10 µM. 5,900 tested, 1.8% active. shares compounds with MEKK3 PB1 HTS;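 active means binding response below 72% of control, or above a set upper limit, though filed actives all read lower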;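 further: 100% = DMSO only wells and 0% = binding blocked by excess unlabeled MEK5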
Casp3 UBC13 ctr – caspase-3 inhibition (UBC13 counter-screen); inhibition, % at 20 µM; shares compounds with UBC13 inh; Recombinant caspase-3, Caspase-Glo 3/7 luminescence, 60 min; 1,400 tested, 4% active;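 active means mean inhibition across replicates above about 26%, limit read from the data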;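 further: plate controls were DMSO with caspase-3 for no effect and DMSO wells lacking enzyme for full effect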
UBC13 confirm – confirmation of human UBC13 polyubiquitin inhibitors. UBC13 polyubiquitination, TR-FRET, biochemical. inhibition, % at 10 µM. 1,400 tested, 68% active. shares compounds with UBC13 inh; in the data active means inhibition above about 45%
Apaf-1 inh conf2 – confirmation of Apaf-1 inhibitors; shares compounds with Apaf1 inhib; reconstituted apoptosome, caspase-3 DEVD-Rh110 fluorescence; inhibition, % at 20 µM; 1,800 tested, 25% active;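 active means mean inhibition of at least 40% at 20 µM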;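 further: plate controls were DMSO wells for no effect and DEVD-CHO caspase inhibitor control wells for full effect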
Rh110 interf inh – counter-screen for Apaf-1 inhibitors: fluorescence interference; 1,800 tested, under 10 active; shares compounds with Apaf1 inhib; activation (fluorescence interference), % at 20 µM; Rh110 fluorescence interference, quenched caspase reaction;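 active means signal rise of 40% or more at 20 µM, treated as a fluorescence artifact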
Fluor interf inh – counter-screen for Apaf-1 inhibitors: fluorescence interference, dose response | shares compounds with Apaf1 inhib | fluorescence interference counterscreen, Apaf-1 assay format | IC50, µM | 460 tested, under 10 active | AID 588538; call rule not given here
Active calls of the source: *; / = no result given; [ ] = remark or other dose. Sampled rows, rich in hits. Any-hit rate of the full collection: about 2.9%.

SMILES | MEKK3 PB1 HTS | MEKK2wt PB1 HTS | MEKK2mut PB1 HTS | UBC13 inh | Apaf1 inhib | MEKK2wt confirm | MEKK2mut-MEK5 | MEKK3 confirm | Casp3 UBC13 ctr | UBC13 confirm | Apaf-1 inh conf2 | Rh110 interf inh | others
CCN(CC)CCOC(=O)c1ccc(NC(=O)CCCN2C(=O)S/C(=C/c3ccc(OC)cc3)C2=S)cc1 | 106 | 192* | 44* | 22 | 44* | 111 | 2 | 87 | / | / | 27 | 7
c1cn2c(NC3CCCCC3)c(-c3ccc(SC4CCCCC4)cc3)nc2cn1 | / | / | / | 37 | 38 | / | / | / | / | / | / | /
CC[C@H](C)[C@@H](CN[C@H](C)CNC)NCCC(c1ccccc1)c1ccccc1 | 106 | 138* | 5 | 55* | 9 | 135 | 30 | 104 | -4 | 37 | / | /
CC1CCCN(CCCCOc2cccc(Br)c2)C1 (centres undefined) | 104 | 104 | -1 | -7 | -4 | / | / | / | / | / | / | /
CN(C)CCCN1c2ccccc2CCc2ccccc21 | 93 | 105 | 7 | 8 | 3 | / | / | / | / | / | / | /
CCCCCCCCCCCCCCCCn1cc[n+](C)c1 | 113 | 213* | 76* | 73* | 80* | 148 | 17 | 100 | -3 | 99* | 44* | 14 | Fluor interf inh=>100
C/C=C\C(=O)Nc1cccc(C2=NOC3(C2)C[C@H](C(N)=O)N(C(=O)Cc2ccc([N+](=O)[O-])cc2)C3)c1 (some centres undefined) | 85 | 90 | 4 | 1 | 10 | / | / | / | / | / | / | /
CCOC(=O)C1=C(c2ccccc2)NC(N)=NC1c1ccc(OCc2ccc(C(=O)OC)cc2)cc1 (centres undefined) | 109 | 194* | 49 | 55* | 61* | 260* | 76* | 112 | -4 | 92* | 62* | -8 | Fluor interf inh=>100
CC(=O)NC(CSC(CC(=O)c1ccco1)c1ccc(C)cc1)C(=O)O (centres undefined) | 88 | 92 | -4 | -5 | 12 | / | / | / | / | / | / | /
COc1ccc(C[C@H]2CN3C(=NC[C@@H]3C(C)C)N2C[C@H](C)NC(=O)c2ccc(C)c(Br)c2)cc1 | 107 | 153* | 37 | 54* | 48* | 141 | 19 | 108 | -1 | 44 | 18 | 11
COc1ccc(OC)c(-n2c(N)c(C(=O)NCC3CCCO3)c3nc4ccccc4nc32)c1 (centres undefined) | 104 | 101 | 4 | / | / | / | / | / | / | / | / | /
O=C(CCCCCN1C(=O)c2cccc3cccc(c23)C1=O)NCc1cccnc1 | 49*[inhibitor] | 51 | -44 | 76* | -6 | 105 | 6 | 105 | -3 | 58* | / | /
N#Cc1ccc(C23CC4(C2)[C@H](CN(Cc2ccc(-c5ccccc5)cc2)[C@@H]4c2ccccc2)C3c2ccc(C(F)(F)F)cc2)cc1 (some centres undefined) | 103 | 106 | 5 | 0 | 45* | / | / | / | / | / | 5 | 8
Clc1cc(Cl)cc(C2=NCCC(c3ccccc3)O2)c1 (centres undefined) | 107 | 106 | 0 | 42 | 35 | / | / | / | / | / | / | /
CN(C)CCCN1c2ccccc2Sc2ccc(Cl)cc21 | 102 | 153* | 13 | 18 | 42* | 149 | 27 | 107 | / | / | 16 | 8
CCCCCCCCCCOC(=O)Cn1c(COc2ccccc2OC)[n+](C)c2ccccc21 | 111 | 238* | 61* | 64* | 71* | 251* | 141* | 112 | 1 | 68* | 65* | 34 | Fluor interf inh=>100
